Experimental findings from ChEMBL document CHEMBL1122670, “Synthesis of previously inaccessible quinazolines and 1,4-benzodiazepines as potential anticonvulsants” (J Med Chem, 1984) are described below.

The source made the active and inactive calls.

The subject of series [1] is GABA-A receptor; anion channel. The experiment in a line: Inhibition of binding to GABA-A central benzodiazepine receptor (Inactive at 80 uM). The series is classed as protein-complex assay, Mus musculus.
Series [2] can be described thus: Compound was determined in rotarod test and expressed as TD50. As to conditions: mouse, in vivo. The series is classed as ADME, organism-based. Summed up:
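ADD Program screen in mice. Doses of 30, 100, 300 and 600 mg/kg were given, four animals per dose, with tests at 30 min and at 4 h. sc Met endpoint: no threshold seizure (single clonic spasm of 5 s) after an sc convulsant dose 99 of pentylenetetrazol. Rotorod assessed acute neurotoxicity.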

For series [3], the system named is Mus musculus. The series can be described thus: Effective dose (ED50) was determined in sc Met (pentylenetetrazole) seizure threshold test; I = Inactive at all doses including 600 mg/kg. The series is classed as functional, organism-based. Also noted: dose 600 mg/kg. The essentials: (§1)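 ADD Program screen in mice. Doses of 30, 100, 300 and 600 mg/kg were given, four animals per dose, with tests at 30 min and at 4 h. sc Met endpoint: no threshold seizure (single clonic spasm of 5 s) after an sc convulsant dose 99 of pentylenetetrazol. Rotorod assessed acute neurotoxicity. ED50/TD50 were estimated graphically; Litchfield-Wilcoxon 95% confidence limits were added for selected cases.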

In series [4] the test system is Mus musculus. The series can be described thus: Evaluated for seizure threshold test at a dose 300 mg/kg & MMT is the maximal metrazole threshold to tonic flexion; I = Inactive. Also noted: dose 300 mg/kg. The series is classed as functional, organism-based. Summed up: (§2)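 0.5% pentylenetetrazol (with 0.9% NaCl and 0.001% heparin) was infused into a lateral tail vein at 6.31 μL/s. Time to 3 s of persistent clonus (MST) or hindlimb tonic flexion (MMT) was converted to mg/kg infused. Tested at 0.5 h (some at 4 h or 1 h). Results are % change from controls, by Student's t test.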

Series [5] concerns Mus musculus. The series can be described thus: Evaluated for seizure threshold test at a dose 300 mg/kg & MST is the metrazole seizure threshold to persistent clonus; I = Inactive. The series is classed as functional, organism-based. Also noted: dose 300 mg/kg. Summed up: as §2
For series [6], the system named is Mus musculus. The experiment in a line: Evaluated for seizure threshold test at a dose 50 mg/kg &MST is the metrazole seizure threshold to persistent clonus. The class given is functional. The essentials: (§3)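 At 0.5 h (some at 1 or 4 h), 0.5% pentylenetetrazol in 0.9% NaCl with 0.001% heparin was infused into the tail vein at 6.31 μL/s. Time to 3 s persistent clonus (MST) or tonic flexion (MMT) was converted to mg/kg, reported as % change vs controls, Student's t test.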

The subject of series [7] is Mus musculus. The series can be described thus: Evaluated for seizure threshold test at a dose 50 mg/kg &MMT is the maximal metrazole threshold to tonic flexion. The series is classed as functional. The essentials:
as §3

Series [8] has as its system Mus musculus. The series can be described thus: Evaluated for seizure threshold test at a dose 30 mg/kg &MMT is the maximal metrazole threshold to tonic flexion. The series is classed as functional. Summed up:
as §3

Series [9] has as its system Mus musculus. The series can be described thus: Evaluated for seizure threshold test at a dose 30 mg/kg &MST is the metrazole seizure threshold to persistent clonus. The series is classed as functional. Summed up:
as §3

Series [10] concerns Mus musculus. The series can be described thus: Evaluated for seizure threshold test at a dose 300 mg/kg &MMT is the maximal metrazole threshold to tonic flexion. The class given is functional. Summed up:
as §2

Series [11] has as its system Mus musculus. The series can be described thus: Evaluated for seizure threshold test at a dose 300 mg/kg &MST is the metrazole seizure threshold to persistent clonus. The class given is functional. Summed up: as §3
For series [12], the system named is Mus musculus. The experiment in a line: Effective dose (ED50) was determined (at 4hi)n sc Met (pentylenetetrazole) seizure threshold test. The class given is functional. The essentials:
as §1

Series [13] is described as follows: Compound was evaluated for median lethal dose. The series is classed as ADME, organism-based. To be noted: mouse, in vivo.
Series [14] deals with Mus musculus. The experiment in a line: Evaluated for seizure threshold test at a dose 25 mg/kg &MMT is the maximal metrazole threshold to tonic flexion. The class given is functional. The essentials:
as §2

In series [15] the test system is Mus musculus. The experiment in a line: Evaluated for seizure threshold test at a dose 25 mg/kg &MST is the metrazole seizure threshold to persistent clonus. The series is classed as functional. Summed up:
as §3

For series [16], the system named is Mus musculus. The series can be described thus: Effective dose (ED50) was determined in sc Met (pentylenetetrazole) seizure threshold test. The class given is functional. Summed up:
as §1

The subject of series [17] is Mus musculus. The experiment in a line: Evaluated for seizure threshold test at a dose 300 mg/kg & MMT is the maximal metrazole threshold to tonic flexion. The series is classed as functional. Summed up: as §2
Series [18] concerns Mus musculus. The series can be described thus: Evaluated for seizure threshold test at a dose 100 mg/kg & MST is the metrazole seizure threshold to persistent clonus. The class given is functional. Summed up: as §3
In series [19] the test system is Mus musculus. The experiment in a line: Evaluated for seizure threshold test at a dose 100 mg/kg & MMT is the maximal metrazole threshold to tonic flexion. The class given is functional. The essentials: as §3
The test system of series [20] is Mus musculus. The experiment in a line: Evaluated for seizure threshold test at a dose 49 mg/kg & MST is the metrazole seizure threshold to persistent clonus. The class given is functional. Summed up:
as §3

For series [21], the system named is Mus musculus. The experiment in a line: In vivo inhibition of Benzodiazepine (BDZ) binding in mice. The class given is functional, organism-based.
For series [22], the system named is Mus musculus. The experiment in a line: Evaluated for seizure threshold test at a dose 39 mg/kg & MMT is the maximal metrazole threshold to tonic flexion. The series is classed as functional. The essentials: as §3

With `Cc1cc2c(c(C#N)c1C)NC=NC2C1CCCCC1` (centres undefined), the IC50 entry in [1] is on record as “Not Active”. In series [2], this molecule came in with a TD50 of more than 600 mg/kg. Moreover, the ED50 entry in [3] was “inactive”. In addition, the Change entry in series [4] and in [5] was “inactive” throughout.
Take `Cc1ccccc1-n1c(C)nc2ccccc2c1=O` [METHAQUALONE]: the Change in series [6] is given as 42%; in series [7], 40%; in series [8], 17%; in [9] it was 18%.
On to `Cc1cc2c(c(C#N)c1C)NC(=O)NC2c1ccccc1` (centres undefined), for which the Change in [10] amounted to 22%; in series [11], 36%. This molecule also had a TD50 in series [2] of more than 1000 mg/kg. For the same molecule, the ED50 in [12] worked out at 600 mg/kg.
`Cc1cc2c(c(C#N)c1C)NC=NC2C` (centres undefined): the TD50 in [2] was 51.5 mg/kg. In addition, the ED50 result in series [3] was “inactive”. For the same molecule, the LD50 in [13] was determined as 150 mg/kg. Also, the Change in [14] is -56%; in [15] it was -36%.
Regarding `Cc1cc(C(=O)C2CCCCC2)c(N)c(C#N)c1C`, in [16], the 50% effect level (ED50) was put at a dose of 410 mg/kg. The same molecule showed a TD50 in [2] of more than 600 mg/kg. Besides, the Change in series [17] was 17%; in series [5], “Not significant”.
In series [16], `Cc1cc2c(c(C#N)c1C)NC(=O)CN=C2c1ccccc1F` registered an ED50 of 48.9 mg/kg. In series [2], the TD50 is 710 mg/kg. Further, the Change in [18] is recorded as 65%; in series [19], 50%; in [20], 23%; in [22], 30%. In addition, in series [21], the IC50 turned out to be 10 pM.
